Laboratory results taken from ChEMBL document CHEMBL1148104, “New sugar-mimic alkaloids from the pods of Angylocalyx pynaertii” (J Nat Prod, 2002).

How the values were obtained:
[1] = biological target: Lysosomal alpha-glucosidase (Rattus norvegicus) (UniProt Q6P7A9); experiment: Inhibition of rat intestinal maltase assessed as glucose release at 1000 uM by Glucose B-test
How it was run: (§1)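 Enzyme source was brush border membranes prepared from rat small intestine. Maltase, sucrase and isomaltase activities were read with the matching disaccharide substrate at each enzyme's optimum pH, and liberated D-glucose was quantified colorimetrically by Glucose B-test.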

[2] = biological target: Alpha-galactosidase (Coffea arabica) (UniProt Q42656); experiment: Inhibition of coffee bean alpha-galactosidase assessed as p-nitrophenol release at 1000 uM by spectrophotometrically
How it was run: (§2)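 Assayed with the appropriate p-nitrophenyl glycoside substrate at each enzyme's optimum pH.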

Rattus norvegicus = organism: Rattus norvegicus; experiment: Inhibition of rat epididymis alpha-mannosidase assessed as p-nitrophenol release at 1000 uM by spectrophotometrically
[3] = Inhibition of Aspergillus niger amyloglucosidase assessed as glucose release by Glucose B-test
How it was run: (§3)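 Disaccharide substrate suited to each enzyme, at that enzyme's optimum pH. Released D-glucose was measured colorimetrically with the Glucose B-test.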

Beta-galactosidase = biological target: T1, Beta-galactosidase (Bos taurus, UniProt Q58D55); experiment: Inhibition of bovine liver beta-galactosidase assessed as p-nitrophenol release by spectrophotometrically; how it was run: as §2
T1 sequence (Q58D55 whole entry): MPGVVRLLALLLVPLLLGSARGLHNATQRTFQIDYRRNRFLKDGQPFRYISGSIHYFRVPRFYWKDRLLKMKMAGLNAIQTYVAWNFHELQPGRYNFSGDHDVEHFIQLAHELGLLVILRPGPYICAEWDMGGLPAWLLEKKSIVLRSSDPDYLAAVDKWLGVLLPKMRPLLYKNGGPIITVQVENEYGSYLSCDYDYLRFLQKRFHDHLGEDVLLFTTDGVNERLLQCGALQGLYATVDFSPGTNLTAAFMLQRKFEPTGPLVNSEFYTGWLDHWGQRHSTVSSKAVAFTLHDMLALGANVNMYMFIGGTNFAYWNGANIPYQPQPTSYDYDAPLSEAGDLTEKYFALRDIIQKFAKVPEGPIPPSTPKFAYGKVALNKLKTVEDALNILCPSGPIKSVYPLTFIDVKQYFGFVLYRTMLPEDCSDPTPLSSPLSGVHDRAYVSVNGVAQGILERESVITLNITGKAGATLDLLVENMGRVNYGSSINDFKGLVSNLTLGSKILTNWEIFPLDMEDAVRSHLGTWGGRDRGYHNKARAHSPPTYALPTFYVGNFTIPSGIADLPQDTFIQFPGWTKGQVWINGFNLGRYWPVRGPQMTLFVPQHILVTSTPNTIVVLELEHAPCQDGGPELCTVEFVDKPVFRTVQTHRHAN

[4] = biological target: Sucrase-isomaltase, intestinal (Rattus norvegicus) (UniProt P23739); experiment: Inhibition of rat intestinal sucrase assessed as glucose release at 1000 uM by Glucose B-test; how it was run: as §1
Oryza sativa = experiment: Inhibition of rice alpha-glucosidase assessed as glucose release at 1000 uM by Glucose B-test; how it was run: as §3
[5] = Inhibition of yeast alpha-glucosidase assessed as p-nitrophenol release by spectrophotometrically; design: species or system Saccharomyces cerevisiae; how it was run: as §2
[6] = biological target: Sucrase-isomaltase, intestinal (Rattus norvegicus) (UniProt P23739); experiment: Inhibition of rat intestinal isomaltase assessed as glucose release at 1000 uM by Glucose B-test; how it was run: as §1
[7] = biological target: T2, Tissue alpha-L-fucosidase (Bos taurus, UniProt Q2KIM0); experiment: Inhibition of bovine epididymis alpha-L-fucosidase assessed as p-nitrophenol release by spectrophotometrically; how it was run: as §2
T2 sequence (Q2KIM0 whole entry): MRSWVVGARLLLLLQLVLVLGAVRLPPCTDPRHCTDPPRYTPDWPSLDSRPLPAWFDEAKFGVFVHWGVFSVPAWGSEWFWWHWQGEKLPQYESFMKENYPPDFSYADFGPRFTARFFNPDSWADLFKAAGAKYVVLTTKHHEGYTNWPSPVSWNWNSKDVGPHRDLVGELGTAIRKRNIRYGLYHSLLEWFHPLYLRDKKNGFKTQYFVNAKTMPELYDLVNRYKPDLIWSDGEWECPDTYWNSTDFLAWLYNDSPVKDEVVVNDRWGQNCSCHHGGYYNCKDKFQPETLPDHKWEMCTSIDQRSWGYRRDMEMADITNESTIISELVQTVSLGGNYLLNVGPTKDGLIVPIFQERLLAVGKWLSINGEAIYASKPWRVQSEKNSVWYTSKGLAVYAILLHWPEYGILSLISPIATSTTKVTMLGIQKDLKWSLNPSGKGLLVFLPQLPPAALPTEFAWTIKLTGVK

Beta-mannosidase = biological target: T3, Beta-mannosidase (Rattus norvegicus, UniProt Q4FZV0); experiment: Inhibition of rat epididymis beta-mannosidase assessed as p-nitrophenol release by spectrophotometrically
T3 sequence (Q4FZV0 whole entry): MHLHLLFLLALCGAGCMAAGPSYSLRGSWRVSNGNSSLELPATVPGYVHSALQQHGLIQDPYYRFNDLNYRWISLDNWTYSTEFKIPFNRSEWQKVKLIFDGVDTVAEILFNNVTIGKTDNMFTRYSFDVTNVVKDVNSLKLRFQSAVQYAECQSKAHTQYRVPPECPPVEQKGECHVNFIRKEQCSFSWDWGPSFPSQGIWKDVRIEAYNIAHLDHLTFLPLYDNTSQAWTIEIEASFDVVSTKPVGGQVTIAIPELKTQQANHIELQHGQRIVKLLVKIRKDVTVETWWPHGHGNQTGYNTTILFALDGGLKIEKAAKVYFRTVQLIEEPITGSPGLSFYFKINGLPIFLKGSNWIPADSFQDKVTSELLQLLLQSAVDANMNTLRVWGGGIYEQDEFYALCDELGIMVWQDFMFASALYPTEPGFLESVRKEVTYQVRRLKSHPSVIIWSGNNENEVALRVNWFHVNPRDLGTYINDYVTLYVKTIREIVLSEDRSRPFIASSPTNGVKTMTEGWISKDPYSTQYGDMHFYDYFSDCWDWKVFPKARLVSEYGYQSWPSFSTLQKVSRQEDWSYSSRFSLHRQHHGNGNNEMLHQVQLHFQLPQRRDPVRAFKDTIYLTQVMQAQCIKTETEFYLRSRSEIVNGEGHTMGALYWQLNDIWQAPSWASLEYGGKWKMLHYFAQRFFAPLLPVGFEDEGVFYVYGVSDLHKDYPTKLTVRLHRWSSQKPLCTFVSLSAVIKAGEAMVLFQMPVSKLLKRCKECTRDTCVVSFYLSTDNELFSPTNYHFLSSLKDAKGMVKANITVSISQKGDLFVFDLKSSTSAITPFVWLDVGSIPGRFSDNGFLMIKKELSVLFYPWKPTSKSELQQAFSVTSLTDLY

Uncharacterized protein = biological target: T4, Uncharacterized protein (Sus scrofa, UniProt I3LIR5); experiment: Inhibition of pig kidney trehalase assessed as p-nitrophenol release by spectrophotometrically
T4 sequence (I3LIR5 whole entry): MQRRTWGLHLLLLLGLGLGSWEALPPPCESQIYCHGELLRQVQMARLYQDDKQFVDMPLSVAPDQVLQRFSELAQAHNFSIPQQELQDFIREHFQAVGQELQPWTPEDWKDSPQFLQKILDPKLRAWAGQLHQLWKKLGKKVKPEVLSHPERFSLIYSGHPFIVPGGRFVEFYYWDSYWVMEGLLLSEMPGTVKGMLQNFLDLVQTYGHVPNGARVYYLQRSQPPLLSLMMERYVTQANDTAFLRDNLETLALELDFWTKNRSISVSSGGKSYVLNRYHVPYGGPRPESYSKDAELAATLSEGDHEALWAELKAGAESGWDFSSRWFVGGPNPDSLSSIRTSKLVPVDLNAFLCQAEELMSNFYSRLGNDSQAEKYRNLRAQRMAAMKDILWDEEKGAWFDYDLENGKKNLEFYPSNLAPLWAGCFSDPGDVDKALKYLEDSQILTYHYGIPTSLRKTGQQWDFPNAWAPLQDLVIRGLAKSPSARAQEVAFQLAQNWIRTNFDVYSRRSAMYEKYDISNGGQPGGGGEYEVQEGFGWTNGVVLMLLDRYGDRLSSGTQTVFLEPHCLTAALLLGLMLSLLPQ

[8] = Inhibition of yeast isomaltase alpha-glucosidase assessed as glucose release by Glucose B-test
Alpha-glucosidase MAL62 = Alpha-glucosidase MAL62 (Saccharomyces cerevisiae, UniProt P07265); experiment: Inhibition of yeast maltase alpha-glucosidase assessed as glucose release by Glucose B-test
[9] = biological target: T5, Uncharacterized protein (Sus scrofa) (UniProt I3LIR5); experiment: Inhibition of pig kidney trehalase assessed as p-nitrophenol release at 1000 uM by spectrophotometrically
T5 sequence (whole entry): T4 sequence (I3LIR5 whole entry)

[10] = biological target: T6, Beta-mannosidase (Rattus norvegicus) (UniProt Q4FZV0); experiment: Inhibition of rat epididymis beta-mannosidase assessed as p-nitrophenol release at 1000 uM by spectrophotometrically
T6 sequence (whole entry): T3 sequence (Q4FZV0 whole entry)

Aspergillus niger = experiment: Inhibition of Aspergillus niger amyloglucosidase assessed as glucose release at 1000 uM by Glucose B-test; how it was run: as §3
Saccharomyces cerevisiae [11] = experiment: Inhibition of yeast alpha-glucosidase assessed as p-nitrophenol release at 1000 uM by spectrophotometrically; how it was run: as §2
[12] = biological target: T7, Tissue alpha-L-fucosidase (Bos taurus) (UniProt Q2KIM0); experiment: Inhibition of bovine epididymis alpha-L-fucosidase assessed as p-nitrophenol release at 1000 uM by spectrophotometrically; how it was run: as §2
T7 sequence (whole entry): T2 sequence (Q2KIM0 whole entry)

[13] = biological target: T8, Beta-galactosidase (Bos taurus) (UniProt Q58D55); experiment: Inhibition of bovine liver beta-galactosidase assessed as p-nitrophenol release at 1000 uM by spectrophotometrically; how it was run: as §2
T8 sequence (whole entry): T1 sequence (Q58D55 whole entry)

[14] = Inhibition of rat epididymis alpha-mannosidase assessed as p-nitrophenol release by spectrophotometrically
[15] = Inhibition of rice alpha-glucosidase assessed as glucose release by Glucose B-test; design: species or system Oryza sativa; how it was run: as §3
Alpha-galactosidase = Alpha-galactosidase (Coffea arabica, UniProt Q42656); experiment: Inhibition of coffee bean alpha-galactosidase assessed as p-nitrophenol release by spectrophotometrically; how it was run: as §2
[16] = biological target: T9, Sucrase-isomaltase, intestinal (Rattus norvegicus, UniProt P23739); experiment: Inhibition of rat intestinal sucrase assessed as glucose release by Glucose B-test
[17] = biological target: T9, Sucrase-isomaltase, intestinal; experiment: Inhibition of rat intestinal isomaltase assessed as glucose release by Glucose B-test
[18] = biological target: Alpha-glucosidase MAL62 (Saccharomyces cerevisiae) (UniProt P07265); experiment: Inhibition of yeast maltase alpha-glucosidase assessed as glucose release at 1000 uM by Glucose B-test
Saccharomyces cerevisiae [19] = experiment: Inhibition of yeast isomaltase alpha-glucosidase assessed as glucose release at 1000 uM by Glucose B-test

Sequence of Sucrase-isomaltase, intestinal (Rattus norvegicus) (P23739 1-1013 limits assumed): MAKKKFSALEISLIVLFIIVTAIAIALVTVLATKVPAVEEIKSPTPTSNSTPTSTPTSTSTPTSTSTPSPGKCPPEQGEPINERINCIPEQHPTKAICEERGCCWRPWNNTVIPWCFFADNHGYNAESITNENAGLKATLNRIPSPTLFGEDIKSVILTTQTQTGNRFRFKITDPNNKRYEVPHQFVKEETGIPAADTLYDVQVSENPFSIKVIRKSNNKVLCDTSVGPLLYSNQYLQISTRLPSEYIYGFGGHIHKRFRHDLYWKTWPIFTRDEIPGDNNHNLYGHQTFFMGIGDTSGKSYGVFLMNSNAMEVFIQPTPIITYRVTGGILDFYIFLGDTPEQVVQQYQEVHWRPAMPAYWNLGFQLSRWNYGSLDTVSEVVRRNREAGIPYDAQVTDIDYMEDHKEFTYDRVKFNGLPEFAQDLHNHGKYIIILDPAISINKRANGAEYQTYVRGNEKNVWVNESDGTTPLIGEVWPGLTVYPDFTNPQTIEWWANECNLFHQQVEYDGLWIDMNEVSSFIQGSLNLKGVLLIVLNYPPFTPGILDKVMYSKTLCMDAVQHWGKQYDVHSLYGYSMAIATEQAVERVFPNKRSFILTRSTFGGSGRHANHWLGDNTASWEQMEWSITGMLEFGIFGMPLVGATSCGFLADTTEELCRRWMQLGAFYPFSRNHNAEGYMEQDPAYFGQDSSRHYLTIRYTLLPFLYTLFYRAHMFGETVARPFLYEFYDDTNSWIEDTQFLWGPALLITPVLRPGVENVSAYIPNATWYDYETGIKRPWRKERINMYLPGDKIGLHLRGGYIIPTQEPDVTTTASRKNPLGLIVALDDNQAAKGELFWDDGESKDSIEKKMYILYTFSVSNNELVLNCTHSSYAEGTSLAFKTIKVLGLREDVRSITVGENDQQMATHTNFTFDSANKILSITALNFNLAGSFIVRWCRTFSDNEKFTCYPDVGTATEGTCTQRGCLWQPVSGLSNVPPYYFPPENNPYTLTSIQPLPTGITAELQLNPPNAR
Sequence of Sucrase-isomaltase, intestinal (Rattus norvegicus) (P23739 1014-1841 limits assumed): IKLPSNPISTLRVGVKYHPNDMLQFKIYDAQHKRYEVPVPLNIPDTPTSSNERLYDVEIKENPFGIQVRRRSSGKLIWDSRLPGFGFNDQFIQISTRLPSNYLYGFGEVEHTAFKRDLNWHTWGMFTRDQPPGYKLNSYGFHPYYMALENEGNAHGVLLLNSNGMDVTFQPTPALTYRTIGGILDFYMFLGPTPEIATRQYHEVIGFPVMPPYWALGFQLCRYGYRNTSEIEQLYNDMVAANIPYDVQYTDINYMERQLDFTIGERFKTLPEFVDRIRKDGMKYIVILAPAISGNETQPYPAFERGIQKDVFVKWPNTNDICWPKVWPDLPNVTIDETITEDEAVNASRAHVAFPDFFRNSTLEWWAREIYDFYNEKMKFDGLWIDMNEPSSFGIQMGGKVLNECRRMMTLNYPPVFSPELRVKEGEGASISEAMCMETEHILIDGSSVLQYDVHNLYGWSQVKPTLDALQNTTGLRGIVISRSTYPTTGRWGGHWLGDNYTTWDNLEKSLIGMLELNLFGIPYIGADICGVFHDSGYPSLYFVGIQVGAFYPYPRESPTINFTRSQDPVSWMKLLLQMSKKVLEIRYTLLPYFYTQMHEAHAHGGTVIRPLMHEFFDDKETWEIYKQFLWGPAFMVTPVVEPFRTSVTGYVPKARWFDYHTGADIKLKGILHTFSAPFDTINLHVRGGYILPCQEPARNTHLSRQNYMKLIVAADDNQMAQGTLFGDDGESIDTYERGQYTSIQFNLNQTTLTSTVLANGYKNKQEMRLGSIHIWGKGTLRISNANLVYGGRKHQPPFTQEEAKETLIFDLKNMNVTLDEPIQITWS
Sequence of Lysosomal alpha-glucosidase (Rattus norvegicus) (Q6P7A9 whole entry): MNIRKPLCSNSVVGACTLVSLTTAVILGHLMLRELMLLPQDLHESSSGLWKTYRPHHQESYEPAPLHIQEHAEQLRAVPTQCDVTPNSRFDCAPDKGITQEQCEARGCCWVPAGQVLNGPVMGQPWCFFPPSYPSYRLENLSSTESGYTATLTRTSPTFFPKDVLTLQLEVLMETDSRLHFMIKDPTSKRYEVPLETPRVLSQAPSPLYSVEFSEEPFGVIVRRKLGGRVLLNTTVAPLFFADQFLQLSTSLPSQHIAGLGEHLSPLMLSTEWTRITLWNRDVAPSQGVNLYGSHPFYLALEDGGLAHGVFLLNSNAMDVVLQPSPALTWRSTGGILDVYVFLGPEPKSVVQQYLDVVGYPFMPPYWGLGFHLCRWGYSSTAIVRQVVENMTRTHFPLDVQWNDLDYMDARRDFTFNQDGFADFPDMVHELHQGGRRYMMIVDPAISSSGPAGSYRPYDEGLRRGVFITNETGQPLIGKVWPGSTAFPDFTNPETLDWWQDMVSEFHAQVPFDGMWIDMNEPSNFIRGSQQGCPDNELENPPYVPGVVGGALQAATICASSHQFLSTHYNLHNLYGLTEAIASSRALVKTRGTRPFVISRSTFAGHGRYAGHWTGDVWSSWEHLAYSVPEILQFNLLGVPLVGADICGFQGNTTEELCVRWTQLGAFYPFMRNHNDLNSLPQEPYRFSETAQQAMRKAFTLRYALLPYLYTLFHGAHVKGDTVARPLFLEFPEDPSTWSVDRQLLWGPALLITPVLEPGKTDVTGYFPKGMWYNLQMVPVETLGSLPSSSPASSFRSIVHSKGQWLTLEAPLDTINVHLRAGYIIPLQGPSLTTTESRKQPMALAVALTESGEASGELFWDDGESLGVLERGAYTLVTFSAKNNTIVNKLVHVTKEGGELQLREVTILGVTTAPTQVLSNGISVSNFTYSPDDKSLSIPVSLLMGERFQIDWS
Sequence of Alpha-galactosidase (Coffea arabica) (Q42656 16-378 limits assumed): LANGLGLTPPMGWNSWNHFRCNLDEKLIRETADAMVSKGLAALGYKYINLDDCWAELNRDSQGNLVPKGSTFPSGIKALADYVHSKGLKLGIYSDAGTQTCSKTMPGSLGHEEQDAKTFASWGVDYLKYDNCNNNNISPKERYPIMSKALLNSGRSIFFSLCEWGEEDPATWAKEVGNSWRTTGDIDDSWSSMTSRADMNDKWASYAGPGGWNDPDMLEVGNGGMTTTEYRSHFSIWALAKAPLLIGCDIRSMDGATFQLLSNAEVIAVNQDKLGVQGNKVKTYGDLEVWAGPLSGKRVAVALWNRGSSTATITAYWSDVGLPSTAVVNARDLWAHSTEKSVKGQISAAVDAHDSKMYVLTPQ
Sequence of Alpha-glucosidase MAL62 (P07265 whole entry): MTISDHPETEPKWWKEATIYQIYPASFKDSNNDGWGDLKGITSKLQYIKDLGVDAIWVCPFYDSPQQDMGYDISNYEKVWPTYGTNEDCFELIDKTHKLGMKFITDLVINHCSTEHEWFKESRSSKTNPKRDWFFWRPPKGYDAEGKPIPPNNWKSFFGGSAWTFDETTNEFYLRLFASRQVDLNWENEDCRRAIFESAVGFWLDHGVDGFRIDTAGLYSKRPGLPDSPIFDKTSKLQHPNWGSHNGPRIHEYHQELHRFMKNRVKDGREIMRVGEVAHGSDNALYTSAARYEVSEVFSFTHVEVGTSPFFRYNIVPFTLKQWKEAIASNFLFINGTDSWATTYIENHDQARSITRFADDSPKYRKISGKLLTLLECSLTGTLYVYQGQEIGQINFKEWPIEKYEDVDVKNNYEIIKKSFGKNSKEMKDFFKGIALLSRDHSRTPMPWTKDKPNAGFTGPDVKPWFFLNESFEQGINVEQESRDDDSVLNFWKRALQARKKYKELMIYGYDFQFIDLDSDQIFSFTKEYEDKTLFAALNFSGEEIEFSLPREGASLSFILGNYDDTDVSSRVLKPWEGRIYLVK
T9 sequence (P23739 1-1013 limits assumed): as the sequence (P23739 1-1013 limits assumed) above
T9 sequence (P23739 1014-1841 limits assumed): as the sequence (P23739 1014-1841 limits assumed) above
Sequence of Alpha-galactosidase (Q42656 whole entry): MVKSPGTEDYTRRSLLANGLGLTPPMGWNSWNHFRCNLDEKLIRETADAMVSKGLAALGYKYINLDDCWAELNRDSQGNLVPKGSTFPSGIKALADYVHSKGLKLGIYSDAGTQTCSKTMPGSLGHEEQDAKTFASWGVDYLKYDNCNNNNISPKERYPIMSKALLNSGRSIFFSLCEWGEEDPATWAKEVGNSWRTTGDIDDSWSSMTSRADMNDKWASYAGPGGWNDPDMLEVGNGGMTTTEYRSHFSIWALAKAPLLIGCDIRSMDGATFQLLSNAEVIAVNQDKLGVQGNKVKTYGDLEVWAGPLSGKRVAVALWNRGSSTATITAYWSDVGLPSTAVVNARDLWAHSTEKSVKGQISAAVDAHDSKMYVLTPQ
Sequence of Alpha-glucosidase MAL62 (Saccharomyces cerevisiae) (P07265 whole entry): as the sequence (P07265 whole entry) above

inhibition [1]	inhibition [2]	inhibition (Rattus norvegicus)	IC50 [3]	inhibition [4]	inhibition (Oryza sativa)	IC50 [5]	inhibition [6]	IC50 (Alpha-glucosidase MAL62)	inhibition [10]	inhibition [12]	inhibition [13]	further results	SMILES
< 50%	< 50%	< 50%	160 µM	< 50%	< 50%	270 µM	< 50%					IC50 (Beta-galactosidase): 30 µM; IC50 [7]: 150 µM; IC50 (Beta-mannosidase): 93 µM	C[C@H]1N[C@H](CO)[C@@H](O)[C@@H]1O
								110 µM				IC50 (Uncharacterized protein): 41 µM; IC50 [8]: 42 µM	OC[C@H]1NC[C@H](O)[C@@H](O)[C@@H]1O [DUVOGLUSTAT]
								260 µM				IC50 [8]: 240 µM; inhibition [9]: < 50%	OCCN1[C@H](CO)[C@@H](O)[C@H](O)[C@H]1CO
< 50%	< 50%	< 50%		< 50%	< 50%		< 50%		< 50%	< 50%	< 50%	inhibition (Aspergillus niger): < 50%; inhibition (Saccharomyces cerevisiae [11]): < 50%	OC[C@H]1NC[C@@H](O[C@@H]2O[C@H](CO)[C@@H](O)[C@H](O)[C@H]2O)[C@@H]1O
	< 50%		400 µM			1.2 µM		0.84 µM		< 50%	< 50%	IC50 (Uncharacterized protein): 2.5 µM; IC50 [8]: 0.11 µM; IC50 [14]: 150 µM; IC50 [15]: 120 µM; IC50 (Beta-mannosidase): 290 µM	OC[C@H]1NC[C@@H](O)[C@@H]1O
< 50%		< 50%	620 µM		< 50%	290 µM		78 µM	< 50%	< 50%	< 50%	IC50 [8]: 12 µM; IC50 (Alpha-galactosidase): 700 µM; inhibition [9]: < 50%; IC50 [16]: 250 µM; IC50 [17]: 84 µM	OCCN1C[C@@H](O)[C@H](O)[C@H]1CO
< 50%	< 50%	< 50%	510 µM	< 50%	< 50%	570 µM	< 50%		< 50%			IC50 (Beta-galactosidase): 420 µM; IC50 [7]: 1 µM; Ki [7]: 490 nM	C[C@H]1N[C@@H](CO)[C@H](O)[C@H]1O
< 50%	< 50%	< 50%		< 50%	< 50%		< 50%		< 50%	< 50%	< 50%	inhibition (Aspergillus niger): < 50%; inhibition (Saccharomyces cerevisiae [11]): < 50%	OC[C@H]1O[C@@H](OC[C@H]2NC[C@@H](O)[C@@H]2O)[C@H](O)[C@@H](O)[C@@H]1O
								2 µM					OC[C@H]1N[C@H](CO)[C@@H](O)[C@@H]1O
< 50%	< 50%	< 50%	1000 µM			230 µM				< 50%		IC50 (Beta-galactosidase): 380 µM; IC50 [15]: 1000 µM; IC50 (Beta-mannosidase): 18 µM	OC[C@H]1NC[C@H](O)[C@@H]1O [IMINORIBITOL]
												Ki [7]: 60 nM	C[C@H]1O[C@H](OC[C@H]2NC[C@@H](O)[C@@H](O)[C@@H]2O)[C@@H](O)[C@@H](O)[C@@H]1O
												Ki [7]: 5.3 nM	C[C@@H]1N[C@H](CO)[C@@H](O)[C@H](O)[C@@H]1O
												IC50 (Uncharacterized protein): 700 µM; inhibition [18]: < 50%; inhibition (Saccharomyces cerevisiae [19]): < 50%	OCCN1C[C@H](O)[C@@H](O)[C@H](O)[C@H]1CO [MIGLITOL]
< 50%	< 50%	< 50%		< 50%	< 50%		< 50%		< 50%		< 50%	inhibition (Aspergillus niger): < 50%; inhibition (Saccharomyces cerevisiae [11]): < 50%; IC50 [7]: 35 µM	C[C@H]1N[C@@H](CO)[C@@H](O)[C@H]1O
